We go through 167 variants from the RNAGym collection of RNA variant scans (doi:10.1126/science.aae0568).

Fewer inactive variants are shown than the library holds. A value given as a limit tells only on which side of the number the result lay.

B1: tRNA (parent)
chain: GUUCCGUUGGCGUAAUGGUAACGCGUCUCCCUCCUAAGGAGAAGACUGCGGGUUCGAGUCCCGUACGGAACG

In the series the parent is B1. Kind of series: yeast fitness relative to wild type (ratio to wild type); higher = fitter; tRNA-Arg(CCU), competitive growth, 37 C, YPD. The gist of the method:
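A pool of Saccharomyces cerevisiae strains, each with a tRNA-Arg(CCU) gene variant at the native genomic locus, was competed in YPD at 37°C for 24 hours across six parallel replicates. The variants had been chemically synthesised at a 3% per-site mutation rate over 69 sites, and gene amplicons before and after competition were read by 100-nucleotide paired-end sequencing. Darwinian fitness relative to wild type rested on changes in genotype frequencies. Genotypes required ≥ 100 starting reads, and estimates < 0.5 were set to 0.5.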
As for A15G C24A, the yeast fitness was 0.587.
For C31G C46G C61G, the yeast fitness is at most 0.5.
The value for U19A G50A G68C was at most 0.5.
The value for A43C U54A A57G was at most 0.5.
Regarding U13C C60A A70G, the yeast fitness amounted to 0.588.
On to U26C C62U G67A, for which the yeast fitness came out at 0.542.
The same measure for A15G U53A: 0.667.
Turning to C34G G52C C60G, the yeast fitness is at most 0.5.
The same measure for A45U G58A: 0.907; for C5A C29A: 0.612; for U3G G25A: 0.768.
C4U U8G G12A U54G: the yeast fitness is at most 0.5.
The same measure for A15U C24G C30U: 0.608.
The same measure for A43U U54A A70G: at most 0.5; for U3G U35A: 0.533.
U7G C11G C34U G41A U54C U64C: the yeast fitness is at most 0.5.
The value for C29G U47A U59A A69G was at most 0.5; that for U2C C30U C31G G50U was at most 0.5; that for U7C U54G was 0.535.
Turning to G10A G67A, the yeast fitness turned out to be 0.75.
With U3A C24G C31U C61A, the yeast fitness worked out at 0.533.
The value for G25C U26G G51C was at most 0.5; that for A21U C27G C61U was at most 0.5; that for G10C A15G U35A G44A C61A U64C was at most 0.5.
For G12A A20U C27A U32C C55U G68A, the yeast fitness was at most 0.5.
The value for G9A C22A U47G C55A U64C G67A was at most 0.5.
The value for U7G C27G U32C A36G G63A was at most 0.5; that for U7G U26C C31A G38C was 0.561.
The value for C11U A15G G18A C31A A36G C61G was 0.513.
As for A20G C66U, the yeast fitness is 0.857.
The value for A15C U16A A21G U26A C30U C61A was 0.692; that for C11A C34A C55U C60A was at most 0.5.
The value for C22U U32G C34U A40G A42G C66U was 0.561; that for U13C A14C U64C A65C was at most 0.5.
The same measure for G10A A15C G39C: at most 0.5; for G25A A37C C62U: 0.924; for U2G A42G: 0.866.
Consider A20U G23A A65G G68C, for which the yeast fitness was determined as 0.513.
The value for G6A A20G A36G C49G C62A C66U was at most 0.5; that for U28A C33G A36U A40G U54C was 0.528.
The same measure for A37C A40U G52C A69G: at most 0.5; for G25A A37U C61A: 0.616; for U3A A36G: 0.868.
For C31U G38A, the yeast fitness is 0.81.
The same measure for C30A G41A A42C G50C A70G: at most 0.5.
The same measure for C5U C22G A45C: 0.566.
The value for U2A C11G G17A A20U C33G G38C was at most 0.5; that for G6C G48A was 1.01.
Consider A14G U47C G68A, for which the yeast fitness was at most 0.5.
Regarding G23A G38A G41C G50C C55G, the yeast fitness was found to be 0.696.
The same measure for U16A U28A C62U: at most 0.5; for C5G A15G U16A A20G U28A C30A C33A A36U A69U: at most 0.5; for A36U C49G U54A A57C G68A: at most 0.5.
The value for U16A G18U C29G C30G C46G was at most 0.5.
With C22G U54C, the yeast fitness amounted to 0.775.
The same measure for U16A C27G U64C C66U G67A: at most 0.5; for G23A C31U C33G G63U: at most 0.5.
The same measure for A20U U28G C33U U35G C60A: at most 0.5.
C27U C31G A69U: the yeast fitness is 0.624.
The value for G18C C46A was 0.726; that for C5U A20G C61U was 0.711; that for C11G A20C C24U A36C U47A G56C C60G was at most 0.5.
The value for C5A U35G G41A G56A A70C was 0.543; that for U3C C22A A70C was 0.607; that for C5U U35C A43U A70G was at most 0.5.
On to C24G A57G A70G, for which the yeast fitness is at most 0.5.
The value for A42G A45U G50C was at most 0.5.
A20C C33G U59C: the yeast fitness came to 0.685.
Consider G6A U47C, for which the yeast fitness worked out at 0.878.
Regarding C4U C24A U47G, the yeast fitness was at most 0.5.
Take C4A U16G C22U G23U A42C G50C G63C G68C: the yeast fitness turned out to be 0.604.
The value for C11A U32A C33U C66A was at most 0.5; that for U8C G17A U54A G56C was at most 0.5; that for U35C U54A was at most 0.5.
A14C A20C A42G G44A: the yeast fitness turned out to be 0.633.
The same measure for C4G G10C C46A G68C: at most 0.5.
The value for U13A G23C A70C was 0.667; that for A20G C29U C55G A57C C61U was 0.746.
The same measure for A14G C24A C34G G38C: at most 0.5; for C22G C27A G63A: at most 0.5; for C27U C31U G67C: 0.727.
On to A14C C27U A43U, for which the yeast fitness is at most 0.5.
The same measure for C27U C29A G38C A57G A65C C66A: at most 0.5; for U7A G9C G17C A40U A65C: at most 0.5; for C30G G38C G56A A65G: 0.624.
Regarding C29U A42C A45C G50A, the yeast fitness was at most 0.5.
For C4A A36U G50A C61U, the yeast fitness was at most 0.5.
Take C5G U13G C29U G50C U59A: the yeast fitness was at most 0.5.
The same measure for G12A U35A: 0.706.
Consider C22U C30U C33U A45C G56C G68C, for which the yeast fitness was at most 0.5.
The value for A36U G51C U53C was at most 0.5; that for G9C C31G A40C A45C G48C was 0.668; that for C4A U32C C33U C49G was at most 0.5.
The same measure for U13A G67A: 0.9; for G23A C33G U35G C60A C62U: at most 0.5; for C34A A57U: 0.529.
The same measure for G10C C29G A70C: at most 0.5; for C31U A65U G68U: 0.699; for G18A U26G G48C A65G: at most 0.5.
On to C30U G50A G68A, for which the yeast fitness is at most 0.5.
Regarding C4G A20C U26G C33U G44C U59A G67A, the yeast fitness is at most 0.5.
The value for A20C G51A was 0.815.
The value for C11G C22U A40C C46U C60A was at most 0.5.
G9C C29G C34G C60G C62U: the yeast fitness is at most 0.5.
As for U2A C24G G25A C61G G67C G68A, the yeast fitness was at most 0.5.
Consider G10C A14C G52C, for which the yeast fitness was at most 0.5.
The value for C4A A40U G52C C60G A69C was 0.55; that for C11G G18C A69U was at most 0.5; that for A21G A45C was 0.89.
Take G41C A45G: the yeast fitness was 0.778.
The value for G10A A15U A21C G25C G56A was at most 0.5; that for A14G C22U C29G C33G A37G was at most 0.5; that for C11A A42C G50C A57C C61G was at most 0.5.
The value for A43U A45C G67C was at most 0.5; that for U8A C31A C61U was at most 0.5; that for U8C C11G A69U was at most 0.5.
The value for C30A A43G was 0.958.
For C4G U8A G12A C22U G48A A69C, the yeast fitness was found to be 0.522.
As for C27U C33U A37U G51A A70G, the yeast fitness was determined as 0.552.
The value for G23C C34U A36U was at most 0.5.
The value for U2C C4A G23A C61A was at most 0.5.
Consider A37C C49G A57C A70G, for which the yeast fitness stood at 0.516.
The value for C34G A40C was 0.636; that for G12A U13C C22A U26C U47A U54G was at most 0.5; that for U2G C30A C46G was 0.666.
The value for G44A C55A A69C was at most 0.5.
In the case of U32A C46A A65G C66A G68C, the yeast fitness is at most 0.5.
The value for C11A G18A C31U was 0.535; that for G9A C30U G44A A65U was 0.578; that for C34G A36G G52A C66U was at most 0.5.
The value for C33G C61A C66U was 0.583; that for G10A C34A was 0.712.
The same measure for U16C C30U A36U: at most 0.5; for C30A A43U A65U: 0.608; for U16A U26C C31A C33A U35C U47A: at most 0.5.
With C11U C55G C66U, the yeast fitness is at most 0.5.
The same measure for G10C U26A C49U: at most 0.5; for A14U C60G: at most 0.5; for C27G G50A: 0.654.
On to U19G C30A C49U, for which the yeast fitness was found to be 0.602.
With A21U A57U C61G, the yeast fitness was at most 0.5.
The value for G6C U8C G25A C34U A43U was at most 0.5; that for C30U C46A C62U was 0.852.
For C49U G63C G67C, the yeast fitness stood at 0.53.
As for C4U C11A A70G, the yeast fitness is at most 0.5.
On to A15G A43C C61A, for which the yeast fitness is at most 0.5.
The value for G12C C24A was 0.685; that for U19G A21U C46U was 0.809; that for C22G C49A G56C G58C C60A was at most 0.5.
The same measure for U13C A14U G41C G48C: at most 0.5.
In the case of C29G A37G C60U A69C, the yeast fitness was at most 0.5.
The value for G6C C29U C31U U54G A65U G67A was at most 0.5; that for G41C G50C C60U was at most 0.5; that for A21G G50A C55U was 0.533.
Consider U7C U8G C27A A69U, for which the yeast fitness was at most 0.5.
C31G U32A C49U C62A: the yeast fitness is at most 0.5.
G23C C27G C31A A45U G67A: the yeast fitness was at most 0.5.
The same measure for C11G A20C A45G A70U: at most 0.5.
Regarding A14G G38A A43G, the yeast fitness is at most 0.5.
With U2A C27U C34A, the yeast fitness is at most 0.5.
A20G A45U G67C: the yeast fitness is 0.613.
As for A20G C27G A40U, the yeast fitness is at most 0.5.
As to U2G C5A C55G A65C, the yeast fitness is at most 0.5.
The value for C33G A42U C60G was at most 0.5; that for G10A G68U was 0.75.
The same measure for A43U U47C: 0.899; for C4U A42U C49G: 0.543.
